Results published in ChEMBL document CHEMBL2021823, “Antiproliferative acetogenins from a Uvaria sp. from the Madagascar dry forest” (J Nat Prod, 2012).

Key:
NCI-H522 = assay: Antiproliferative activity against human NCI-H522 cells after 96 hrs by CellTiter-Glo assay; type: functional, cell-based; settings: NCI-H522, 96 h
How it was run: (§1)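 A2058 melanoma and H522 lung cancer cell lines, run at Eisai by procedures similar to those used for the H460 line; activity reported as IC50.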

A2058 = assay: Antiproliferative activity against human A2058 cells after 96 hrs by CellTiter-Glo assay; type: functional, cell-based; settings: A2058, 96 h; how it was run: as §1
A2780 = assay: Antiproliferative activity against human A2780 cells after 2 days by Alamar blue assay; settings: A2780, 48 h

CCCCCCCCCCCCC[C@H](O)[C@@H]1CC[C@@H]([C@H]2CC[C@H]([C@@H](O)CCCC(O)CCCCCC3=C[C@H](C)OC3=O)O2)O1 (relative stereo)
IC50 (NCI-H522): < 10 µM
IC50 (A2058): 6.6 µM
IC50 (A2780): 6.4 µM

CCCCCCCCCCC[C@H](O)[C@@H]1CC[C@@H]([C@H]2CC[C@H]([C@@H](O)CCCCCCCC[C@H](O)CCC3=C[C@H](C)OC3=O)O2)O1 (relative stereo)
IC50 (NCI-H522): < 10 µM
IC50 (A2058): 7.2 µM
IC50 (A2780): 8.8 µM
